Laboratory results as given in ChEMBL document CHEMBL3621116, “Benzimidazole Derivatives as Potent JAK1-Selective Inhibitors” (J Med Chem, 2015).
Activity calls are given as the source filed them. The calls are words filed in the database; no cut-off is given here.

Tests used:
Homo sapiens [1] = species on record: Homo sapiens; assay: Selectivity ratio of IC50 for JAK3 (unknown origin) using 16 uM of ATP and Tyr6 peptide to IC50 for JAK1 (unknown origin) using 87 uM of ATP and Tyr6 peptide
Outline: (§1)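 JAK1 selectivity taken as IC50 against JAK2 or JAK3 divided by IC50 against JAK1. […] IC50s are means ± SD of three independent experiments.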

[2] = molecular target: T1, Tyrosine-protein kinase JAK1 (Homo sapiens, UniProt P23458); assay: Inhibition of JAK1 (unknown origin) using 87 uM of ATP and Tyr6 peptide by Z'-LYTE kinase assay
T1 sequence (P23458 whole entry): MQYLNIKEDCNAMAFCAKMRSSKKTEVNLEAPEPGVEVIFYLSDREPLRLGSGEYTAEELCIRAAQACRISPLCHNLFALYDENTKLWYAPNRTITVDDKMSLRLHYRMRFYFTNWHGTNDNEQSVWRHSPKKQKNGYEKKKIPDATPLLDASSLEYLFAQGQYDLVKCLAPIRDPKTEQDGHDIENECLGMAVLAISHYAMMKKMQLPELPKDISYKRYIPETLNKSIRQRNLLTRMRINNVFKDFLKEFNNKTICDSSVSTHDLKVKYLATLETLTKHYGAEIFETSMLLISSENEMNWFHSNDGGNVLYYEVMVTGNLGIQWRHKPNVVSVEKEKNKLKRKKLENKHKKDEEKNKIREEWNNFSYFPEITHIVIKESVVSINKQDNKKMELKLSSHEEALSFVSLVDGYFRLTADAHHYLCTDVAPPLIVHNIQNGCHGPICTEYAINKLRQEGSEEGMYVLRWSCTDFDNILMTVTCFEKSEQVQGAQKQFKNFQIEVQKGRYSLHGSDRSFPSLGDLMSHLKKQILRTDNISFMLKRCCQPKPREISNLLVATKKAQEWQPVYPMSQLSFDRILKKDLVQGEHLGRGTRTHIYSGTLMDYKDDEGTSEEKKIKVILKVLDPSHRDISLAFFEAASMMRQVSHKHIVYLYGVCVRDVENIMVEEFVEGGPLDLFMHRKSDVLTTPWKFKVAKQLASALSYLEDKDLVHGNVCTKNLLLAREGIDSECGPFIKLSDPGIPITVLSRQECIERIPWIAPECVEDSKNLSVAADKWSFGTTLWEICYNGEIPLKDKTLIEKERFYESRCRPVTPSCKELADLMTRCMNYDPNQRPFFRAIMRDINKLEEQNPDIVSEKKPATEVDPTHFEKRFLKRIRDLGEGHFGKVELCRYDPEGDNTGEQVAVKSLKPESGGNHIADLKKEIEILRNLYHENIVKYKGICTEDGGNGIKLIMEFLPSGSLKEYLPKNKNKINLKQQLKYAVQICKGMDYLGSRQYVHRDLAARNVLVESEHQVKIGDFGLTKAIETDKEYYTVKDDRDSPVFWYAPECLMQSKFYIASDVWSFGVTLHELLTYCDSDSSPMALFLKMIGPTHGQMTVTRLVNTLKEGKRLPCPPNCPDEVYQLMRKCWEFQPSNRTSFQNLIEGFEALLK

Homo sapiens [3] = species on record: Homo sapiens; assay: Selectivity ratio of IC50 for JAK2 (unknown origin) using 35 uM of ATP and Tyr6 peptide to IC50 for JAK1 (unknown origin) using 87 uM of ATP and Tyr6 peptide; outline: as §1
[4] = molecular target: T2, Tyrosine-protein kinase JAK2 (Homo sapiens, UniProt O60674); assay: Inhibition of JAK2 (unknown origin) using 35 uM of ATP and Tyr6 peptide by Z'-LYTE kinase assay
T2 sequence (O60674 whole entry): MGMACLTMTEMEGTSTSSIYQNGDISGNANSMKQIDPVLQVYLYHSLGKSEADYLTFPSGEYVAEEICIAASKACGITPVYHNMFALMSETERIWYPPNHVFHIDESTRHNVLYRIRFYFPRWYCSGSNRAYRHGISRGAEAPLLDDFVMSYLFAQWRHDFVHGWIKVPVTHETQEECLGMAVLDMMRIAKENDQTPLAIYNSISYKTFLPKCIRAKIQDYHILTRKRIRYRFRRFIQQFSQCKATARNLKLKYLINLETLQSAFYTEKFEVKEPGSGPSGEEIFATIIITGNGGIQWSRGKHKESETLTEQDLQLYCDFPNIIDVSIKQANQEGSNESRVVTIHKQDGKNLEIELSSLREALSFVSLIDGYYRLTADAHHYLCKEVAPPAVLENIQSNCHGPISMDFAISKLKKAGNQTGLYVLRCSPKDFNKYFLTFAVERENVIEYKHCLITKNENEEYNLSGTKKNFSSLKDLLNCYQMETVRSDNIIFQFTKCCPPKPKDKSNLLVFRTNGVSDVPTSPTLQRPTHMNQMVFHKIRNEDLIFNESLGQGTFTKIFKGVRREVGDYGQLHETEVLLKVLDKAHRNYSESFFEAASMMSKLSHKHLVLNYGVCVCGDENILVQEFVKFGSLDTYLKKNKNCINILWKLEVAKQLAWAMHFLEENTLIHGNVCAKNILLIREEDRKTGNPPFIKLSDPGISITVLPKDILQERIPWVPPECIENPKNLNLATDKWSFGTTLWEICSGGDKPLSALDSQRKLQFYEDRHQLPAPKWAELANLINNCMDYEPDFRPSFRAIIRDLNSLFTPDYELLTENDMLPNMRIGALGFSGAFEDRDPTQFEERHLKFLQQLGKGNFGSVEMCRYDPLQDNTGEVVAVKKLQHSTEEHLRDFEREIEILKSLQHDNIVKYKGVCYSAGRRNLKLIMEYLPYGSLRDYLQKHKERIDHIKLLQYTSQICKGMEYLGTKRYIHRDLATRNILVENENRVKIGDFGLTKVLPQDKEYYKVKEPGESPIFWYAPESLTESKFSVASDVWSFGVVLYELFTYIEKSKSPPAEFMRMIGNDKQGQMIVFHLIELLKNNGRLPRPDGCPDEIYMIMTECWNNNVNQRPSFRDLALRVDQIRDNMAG

[5] = molecular target: T3, Tyrosine-protein kinase JAK3 (Homo sapiens, UniProt P52333); assay: Inhibition of JAK3 (unknown origin) using 16 uM of ATP and Tyr6 peptide by Z'-LYTE kinase assay
T3 sequence (P52333 whole entry): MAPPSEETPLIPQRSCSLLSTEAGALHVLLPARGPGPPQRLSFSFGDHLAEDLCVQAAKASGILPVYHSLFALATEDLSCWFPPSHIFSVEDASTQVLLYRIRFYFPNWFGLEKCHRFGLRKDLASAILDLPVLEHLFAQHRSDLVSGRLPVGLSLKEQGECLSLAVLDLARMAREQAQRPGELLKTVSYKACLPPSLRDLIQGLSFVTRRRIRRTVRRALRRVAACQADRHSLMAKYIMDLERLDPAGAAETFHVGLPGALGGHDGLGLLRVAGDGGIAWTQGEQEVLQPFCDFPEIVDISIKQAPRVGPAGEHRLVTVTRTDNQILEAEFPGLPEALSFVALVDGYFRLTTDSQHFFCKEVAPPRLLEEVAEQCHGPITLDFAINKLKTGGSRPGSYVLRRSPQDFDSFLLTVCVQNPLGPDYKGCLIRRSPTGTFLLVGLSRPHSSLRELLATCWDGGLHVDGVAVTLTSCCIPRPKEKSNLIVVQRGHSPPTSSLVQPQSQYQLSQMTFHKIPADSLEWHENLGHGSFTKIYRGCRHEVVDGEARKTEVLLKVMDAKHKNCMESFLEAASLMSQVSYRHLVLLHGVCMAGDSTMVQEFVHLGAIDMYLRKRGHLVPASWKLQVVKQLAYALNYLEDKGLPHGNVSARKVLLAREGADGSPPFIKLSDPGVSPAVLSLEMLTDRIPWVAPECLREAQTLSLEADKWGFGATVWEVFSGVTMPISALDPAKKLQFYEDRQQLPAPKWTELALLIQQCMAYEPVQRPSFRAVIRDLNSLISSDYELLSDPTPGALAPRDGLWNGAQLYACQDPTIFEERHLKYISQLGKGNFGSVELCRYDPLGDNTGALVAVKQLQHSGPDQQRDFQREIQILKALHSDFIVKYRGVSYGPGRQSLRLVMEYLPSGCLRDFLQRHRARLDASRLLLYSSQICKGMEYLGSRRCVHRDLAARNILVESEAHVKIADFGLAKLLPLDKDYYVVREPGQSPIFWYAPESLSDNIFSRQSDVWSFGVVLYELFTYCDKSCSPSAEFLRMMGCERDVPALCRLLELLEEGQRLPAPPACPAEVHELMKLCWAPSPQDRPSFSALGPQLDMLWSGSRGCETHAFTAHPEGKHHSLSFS

[6] = molecular target: T4, Non-receptor tyrosine-protein kinase TYK2 (Homo sapiens, UniProt P29597); assay: Inhibition of Tyk2 (unknown origin) using 25 uM of ATP and Tyr3 peptide by Z'-LYTE kinase assay
T4 sequence (P29597 whole entry): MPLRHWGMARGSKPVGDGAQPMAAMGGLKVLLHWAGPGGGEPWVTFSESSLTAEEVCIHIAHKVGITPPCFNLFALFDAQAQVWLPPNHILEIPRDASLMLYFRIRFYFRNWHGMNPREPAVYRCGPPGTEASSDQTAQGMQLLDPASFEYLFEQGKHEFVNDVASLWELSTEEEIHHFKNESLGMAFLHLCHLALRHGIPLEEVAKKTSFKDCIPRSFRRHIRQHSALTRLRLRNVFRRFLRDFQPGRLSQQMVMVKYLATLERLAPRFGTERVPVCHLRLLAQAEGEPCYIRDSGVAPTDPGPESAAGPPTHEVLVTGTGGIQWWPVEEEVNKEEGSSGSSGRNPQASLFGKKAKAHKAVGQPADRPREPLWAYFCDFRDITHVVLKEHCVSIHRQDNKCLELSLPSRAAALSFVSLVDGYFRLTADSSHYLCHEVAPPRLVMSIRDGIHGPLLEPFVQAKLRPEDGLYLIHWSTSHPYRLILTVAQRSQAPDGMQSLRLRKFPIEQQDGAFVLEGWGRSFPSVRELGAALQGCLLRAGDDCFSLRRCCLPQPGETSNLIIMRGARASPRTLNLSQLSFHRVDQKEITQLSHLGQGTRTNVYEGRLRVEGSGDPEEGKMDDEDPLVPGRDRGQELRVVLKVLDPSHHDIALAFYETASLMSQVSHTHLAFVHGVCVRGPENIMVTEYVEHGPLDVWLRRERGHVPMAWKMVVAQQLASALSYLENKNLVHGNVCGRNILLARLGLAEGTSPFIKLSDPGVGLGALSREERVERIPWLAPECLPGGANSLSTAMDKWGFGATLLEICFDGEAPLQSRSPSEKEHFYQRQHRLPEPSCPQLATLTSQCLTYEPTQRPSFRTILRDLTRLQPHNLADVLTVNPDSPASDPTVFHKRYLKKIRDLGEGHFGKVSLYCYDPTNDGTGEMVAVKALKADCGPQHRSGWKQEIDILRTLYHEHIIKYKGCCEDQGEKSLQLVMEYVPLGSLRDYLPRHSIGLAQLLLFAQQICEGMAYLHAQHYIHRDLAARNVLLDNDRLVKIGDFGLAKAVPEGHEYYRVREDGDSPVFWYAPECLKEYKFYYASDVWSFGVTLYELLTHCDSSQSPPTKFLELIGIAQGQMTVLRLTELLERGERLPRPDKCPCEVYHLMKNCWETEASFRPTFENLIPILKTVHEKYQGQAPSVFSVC

Homo sapiens [7] = species on record: Homo sapiens; assay: Selectivity ratio of IC50 for JAK2 (unknown origin) to IC50 for JAK1 (unknown origin) by cell based assay
[8] = Half life in Sprague-Dawley rat at 5 mg/kg, iv; type: ADME, organism-based; details: in vivo
Outline: (§2)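 Rats dosed intravenously. Steady-state volume of distribution, systemic plasma clearance and plasma half-life derived from plasma concentration data.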

[9] = molecular target: T4, Non-receptor tyrosine-protein kinase TYK2; assay: Inhibition of Tyk2 (unknown origin) using 1 mM of ATP and Tyr3 peptide by Z'-LYTE kinase assay
[10] = Volume of distribution at steady state in Sprague-Dawley rat at 5 mg/kg, iv; type: ADME, organism-based; details: in vivo, read-out: Vdss; outline: as §2
[11] = molecular target: T2, Tyrosine-protein kinase JAK2; assay: Inhibition of JAK2 (unknown origin) using 1 mM of ATP and Tyr6 peptide by Z'-LYTE kinase assay
[12] = Plasma clearance in Sprague-Dawley rat at 5 mg/kg, iv; type: ADME, organism-based; outline: as §2
[13] = molecular target: T1, Tyrosine-protein kinase JAK1; assay: Inhibition of JAK1 (unknown origin) using 1 mM of ATP and Tyr6 peptide by Z'-LYTE kinase assay
[14] = Oral bioavailability in Sprague-Dawley rat at 10 mg/kg; type: ADME, organism-based; details: in vivo
[15] = molecular target: T2, Tyrosine-protein kinase JAK2; assay: Inhibition of JAK2 in human A431 cells assessed as erythropoietin-induced STAT5 phosphorylation at 0.001 to 10 uM after 2 hrs by ELISA; type: cell-based; details: A-431
[16] = Permeability of the compound by PAMPA; type: physicochemical; details: read-out: permeability
[17] = molecular target: T3, Tyrosine-protein kinase JAK3; assay: Inhibition of JAK3 (unknown origin) using 1 mM of ATP and Tyr6 peptide by Z'-LYTE kinase assay
[18] = molecular target: T1, Tyrosine-protein kinase JAK1; details: A-431, 0.001 to 10 uM
[19] = molecular target: T2, Tyrosine-protein kinase JAK2; assay: Inhibition of JAK2 (unknown origin)

| SMILES | Ratio IC50 (Homo sapiens [1]) | IC50 [2] [µM] | Ratio IC50 (Homo sapiens [3]) | IC50 [4] [µM] | IC50 [5] [µM] | IC50 [6] [µM] | other results |
| --- | --- | --- | --- | --- | --- | --- | --- |
| NCCn1c(-c2ccc(O)cc2)nc2cc(C(N)=O)ccc21 | 20 | 0.1 | 11 | 1.3 | 2.4 | 3.2 | – |
| NCCn1c(C2CCCCC2)nc2cc(C(N)=O)ccc21 | 0.6 | 4.3 | 1 | 4.1 | 2.5 | 3.3 | – |
| NCCn1c(-c2ccc(C(F)(F)F)cc2)nc2cc(C(N)=O)ccc21 | 0.2 | 9.3 | 0.5 | 4.8 | 2.1 | 3.2 | – |
| NCCc1nc2cc(C(N)=O)ccc2n1CCN | 15 | 0.1 | 29 | 2.9 | 1.5 | 3.1 | – |
| N#Cc1ccc(-c2nc3cc(C(N)=O)ccc3n2CCN)cc1 | 0.7 | 2.9 | 0.9 | 2.6 | 1.9 | 2.5 | – |
| CC[C@@H]1CN(C(=O)NCC(F)(F)F)C[C@@H]1c1cnc2cnc3[nH]ccc3n12 | – | – | – | – | – | – | Ratio IC50 (Homo sapiens [7]): 74 |
| NCCCc1nc2cc(C(N)=O)ccc2n1CCN | 0.5 | 2.2 | 0.7 | 1.6 | 1.1 | 2.5 | – |
| NCCn1c(-c2cccnc2N)nc2cc(C(N)=O)ccc21 | 0.2 | 8.1 | 0.6 | 4.7 | 1.9 | 4.3 | – |
| NCCCn1c(-c2ccccc2)nc2cc(C(N)=O)ccc21 | 0.2 | 11.3 | 2 | 20.5 | 1.8 | 2.7 | – |
| CC(C)c1ccc(-c2nc3cc(C(N)=O)ccc3n2CCN)cc1 | 0.6 | 3.1 | 2 | 5.9 | 1.9 | 2.7 | – |
| Cc1ccc(-c2nc3cc(C(N)=O)ccc3n2CCN)cc1 | 0.6 | 3.7 | 0.7 | 2.6 | 2.3 | 3.5 | – |
| NCCn1c(-c2ccncc2)nc2cc(C(N)=O)ccc21 | 0.3 | 32.4 | 0.4 | 13.5 | 10.5 | 5.8 | – |
| NCCn1c(-c2ccc(O)cc2O)nc2cc(C(N)=O)ccc21 | 0.9 | 3.1 | 0.8 | 2.5 | 2.9 | 3.7 | – |
| NCCCn1c(CCN)nc2cc(C(N)=O)ccc21 | 0.2 | 6.1 | 0.4 | 2.2 | 1.5 | 6.4 | – |
| NCCn1c(C2CCNCC2)nc2cc(C(N)=O)ccc21 | 25 | 0.05 | 63 | 3.15 | 1.26 | 3.7 | half-life [8]: 9.1 h; IC50 [9]: 759 µM; Vd [10]: 0.5 L/kg; IC50 [11]: 437 µM; clearance [12]: 6.67 mL/min/kg; IC50 [13]: 5.7 µM; bioavailability [14]: 0.7%; inhibition [15]: inactive; Papp [16]: 0.1 ×10⁻⁶ cm/s; IC50 [17]: 232 µM; inhibition [18]: inactive |
| NCCn1c(-c2cncnc2)nc2cc(C(N)=O)ccc21 | 0.7 | 3.4 | 0.5 | 1.6 | 2.5 | 2.8 | – |
| NCCn1c(-c2ccccc2)nc2cc(C(N)=O)ccc21 | 1 | 11.6 | 0.2 | 2.8 | 14.1 | 4.2 | – |
| CC[C@@](C)(Nc1ccnc(-c2c[nH]c3ncccc23)n1)C(=O)NCC(F)(F)F [DECERNOTINIB] | – | – | – | – | – | – | IC50 [19]: 0.013 µM |
